Experimental data reported in ChEMBL document CHEMBL3739255, “Novel Series of Dihydropyridinone P2X7 Receptor Antagonists” (J Med Chem, 2015).
pIC50: −log10 of the molar value.

How the values were obtained:
[1] = target: Translocator protein (Rattus norvegicus) (UniProt P16257); test: Inhibition of rat peripheral type benzodiazepine receptor at 10 uM by radioligand binding assay
Procedure, shortened: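 Single-concentration screen at 10 uM in a commercial 78-receptor panel run by CEREP; results are given as % inhibition.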

[2] = Metabolic stability in human blood; assay type: ADME; conditions: read-out: Stability (converted)
[3] = target: Pituitary adenylate cyclase-activating polypeptide type I receptor (Homo sapiens) (UniProt P41586); test: Inhibition of human PAC1 at 10 uM by radioligand binding assay
Chain of Pituitary adenylate cyclase-activating polypeptide type I receptor (Homo sapiens) (P41586 21-468 limits assumed): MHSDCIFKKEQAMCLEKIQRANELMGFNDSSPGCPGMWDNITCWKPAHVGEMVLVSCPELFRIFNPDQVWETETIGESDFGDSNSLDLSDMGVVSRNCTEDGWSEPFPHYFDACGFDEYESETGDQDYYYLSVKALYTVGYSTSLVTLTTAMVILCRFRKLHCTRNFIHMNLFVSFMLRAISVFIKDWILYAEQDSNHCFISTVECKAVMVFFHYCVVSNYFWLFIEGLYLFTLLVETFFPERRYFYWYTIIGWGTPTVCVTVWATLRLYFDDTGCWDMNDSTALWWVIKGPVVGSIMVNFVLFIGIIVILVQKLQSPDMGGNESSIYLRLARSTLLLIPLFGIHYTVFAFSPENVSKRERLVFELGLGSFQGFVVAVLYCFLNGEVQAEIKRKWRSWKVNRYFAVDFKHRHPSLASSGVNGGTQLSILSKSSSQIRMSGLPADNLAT
Procedure, shortened: (§1)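 Commercial receptor scan across a 78-target panel, with percent inhibition measured at a test concentration of 10 uM.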

[4] = target: Nociceptin receptor (Homo sapiens) (UniProt P41146); test: Inhibition of human ORL1 receptor at 10 uM by radioligand binding assay; procedure, shortened: as §1
Chain of Nociceptin receptor (Homo sapiens) (P41146 whole entry): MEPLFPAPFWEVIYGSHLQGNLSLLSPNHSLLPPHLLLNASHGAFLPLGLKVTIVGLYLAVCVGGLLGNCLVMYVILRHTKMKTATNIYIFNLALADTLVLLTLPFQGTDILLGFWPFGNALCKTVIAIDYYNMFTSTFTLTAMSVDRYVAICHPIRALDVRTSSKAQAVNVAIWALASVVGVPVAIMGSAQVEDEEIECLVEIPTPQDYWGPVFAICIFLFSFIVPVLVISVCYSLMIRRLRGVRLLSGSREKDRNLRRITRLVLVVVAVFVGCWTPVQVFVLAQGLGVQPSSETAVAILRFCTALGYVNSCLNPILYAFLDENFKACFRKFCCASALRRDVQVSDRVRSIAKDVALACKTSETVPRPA

[5] = target: Neuropeptide Y receptor type 1 (Homo sapiens) (UniProt P25929); test: Inhibition of human neuropeptide Y1 receptor at 10 uM by radioligand binding assay
Procedure, shortened: (§2)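 Outsourced broad receptor-screening panel of 78 targets, each tested at a single 10 uM concentration; read-out is percent inhibition. Detailed conditions are given only in the Supporting Information.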

[6] = target: T1, P2X purinoceptor 7 (Homo sapiens, UniProt Q99572); test: Antagonist activity at P2X7R in human whole blood assessed as inhibition of LPS-induced IL-1beta production incubated for 30 mins followed by ATP addition for 30 mins by ELISA assay; assay type: tissue-based
T1 sequence (Q99572 whole entry): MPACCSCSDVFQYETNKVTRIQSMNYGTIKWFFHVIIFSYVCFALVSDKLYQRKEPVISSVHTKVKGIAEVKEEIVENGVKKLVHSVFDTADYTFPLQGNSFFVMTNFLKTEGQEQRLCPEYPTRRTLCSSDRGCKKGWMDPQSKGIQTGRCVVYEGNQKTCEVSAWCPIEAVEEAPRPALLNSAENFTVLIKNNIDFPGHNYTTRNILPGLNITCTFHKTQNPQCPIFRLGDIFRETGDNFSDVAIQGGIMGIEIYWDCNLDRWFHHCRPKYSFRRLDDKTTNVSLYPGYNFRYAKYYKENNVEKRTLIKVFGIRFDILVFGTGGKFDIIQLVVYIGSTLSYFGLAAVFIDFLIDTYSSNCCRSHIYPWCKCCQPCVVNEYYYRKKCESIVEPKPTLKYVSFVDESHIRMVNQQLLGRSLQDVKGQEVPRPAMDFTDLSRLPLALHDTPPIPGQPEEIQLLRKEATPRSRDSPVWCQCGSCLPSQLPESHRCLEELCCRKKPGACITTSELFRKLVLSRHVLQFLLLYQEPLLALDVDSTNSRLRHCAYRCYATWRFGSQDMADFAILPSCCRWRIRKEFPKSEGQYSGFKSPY

[7] = test system: Liver microsome; test: Drug metabolism in rat liver microsomes assessed as GSH adduct UV peak area at 20 uM preincubated for 5 mins followed by NADPH addition measured after 60 mins by LC/MS/MS analysis relative to total area of GSH adduct, other metabolites, parent compound; assay type: ADME; conditions: 1 h, BLD = below limit of detection
[8] = test system: Rattus norvegicus; test: Dose normalized AUC in rat at 2 mg/kg, po administered as single dose; assay type: ADME, organism-based; conditions: in vivo
Procedure, shortened: (§3)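 Single-dose rat PK: iv at 0.5 mg/kg and po at 2 mg/kg. n ≥ 2 animals per time point. Oral AUC normalized to dose; clearance, Vdss and half-life taken from the iv arm.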

[9] = Cmax in rat at 2 mg/kg, po administered as single dose; assay type: ADME, organism-based; parameters: dose 2 mg/kg, route oral; conditions: in vivo; procedure, shortened: as §3
[10] = Volume of distribution at steady state in rat at 2 mg/kg, po and 0.5 mg/kg, iv administered as single dose; assay type: ADME, organism-based; conditions: in vivo, read-out: Vdss
Procedure, shortened: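 Rats given a single dose, iv 0.5 mg/kg or po 2 mg/kg, with n ≥ 2 per time point. Bioavailability is derived from the po and iv exposures. Vdss is reported in L/kg.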

[11] = Half life in rat at 0.5 mg/kg, iv administered as single dose; assay type: ADME, organism-based; conditions: in vivo; procedure, shortened: as §3
[12] = target: Prostacyclin receptor (Homo sapiens) (UniProt P43119); test: Inhibition of human prostanoid IP1 receptor at 10 uM; assay type: functional; procedure, shortened: as §2
[13] = target: Muscarinic acetylcholine receptor M2 (Homo sapiens) (UniProt P08172); test: Inhibition of human muscarinic M2 receptor at 10 uM; procedure, shortened: as §2
Chain of Muscarinic acetylcholine receptor M2 (Homo sapiens) (P08172 whole entry): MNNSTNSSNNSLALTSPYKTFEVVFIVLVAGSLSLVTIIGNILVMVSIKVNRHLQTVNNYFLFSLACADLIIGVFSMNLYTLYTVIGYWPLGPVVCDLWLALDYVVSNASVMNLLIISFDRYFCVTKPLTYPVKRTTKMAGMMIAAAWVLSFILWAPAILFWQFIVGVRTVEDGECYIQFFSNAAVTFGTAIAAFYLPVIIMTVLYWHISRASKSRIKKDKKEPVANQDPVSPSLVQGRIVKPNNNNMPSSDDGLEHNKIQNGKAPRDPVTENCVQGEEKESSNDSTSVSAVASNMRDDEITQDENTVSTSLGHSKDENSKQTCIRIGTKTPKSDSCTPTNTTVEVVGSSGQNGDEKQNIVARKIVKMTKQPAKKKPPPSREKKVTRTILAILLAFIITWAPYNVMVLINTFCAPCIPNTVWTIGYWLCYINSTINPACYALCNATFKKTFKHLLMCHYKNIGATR

[14] = target: Adrenergic receptor alpha-1 (Rattus norvegicus) (UniProt P15823+P23944+P43140); test: Inhibition of rat alpha1-adrenoceptor at 10 uM; procedure, shortened: as §2
[15] = target: Adrenergic receptor alpha-2 (Rattus norvegicus) (UniProt P22086+P19328+P22909); test: Inhibition of rat alpha2-adrenoceptor at 10 uM; procedure, shortened: as §2
[16] = target: Calcitonin gene-related peptide type 1 receptor (Homo sapiens) (UniProt Q16602); test: Inhibition of human CGRP receptor at 10 uM by radioligand binding assay; procedure, shortened: as §1
Chain of Calcitonin gene-related peptide type 1 receptor (Homo sapiens) (Q16602 whole entry): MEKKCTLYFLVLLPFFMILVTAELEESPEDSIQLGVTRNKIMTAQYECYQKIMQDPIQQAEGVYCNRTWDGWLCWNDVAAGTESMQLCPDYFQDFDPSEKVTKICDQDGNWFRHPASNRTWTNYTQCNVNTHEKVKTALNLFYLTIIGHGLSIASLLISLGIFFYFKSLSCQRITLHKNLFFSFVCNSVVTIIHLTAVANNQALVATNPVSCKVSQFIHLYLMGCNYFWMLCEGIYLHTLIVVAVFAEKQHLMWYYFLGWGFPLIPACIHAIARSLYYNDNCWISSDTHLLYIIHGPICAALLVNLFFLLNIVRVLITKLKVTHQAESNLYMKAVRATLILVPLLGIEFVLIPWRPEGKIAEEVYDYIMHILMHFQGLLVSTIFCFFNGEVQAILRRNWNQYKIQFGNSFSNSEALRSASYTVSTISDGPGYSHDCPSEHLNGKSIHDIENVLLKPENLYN

[17] = target: D(1A) dopamine receptor (Homo sapiens) (UniProt P21728); test: Inhibition of human dopamine D1 receptor at 10 uM; procedure, shortened: as §2
[18] = target: Platelet-derived growth factor receptor (Mus musculus) (UniProt P05622+P26618); test: Inhibition of mouse PDGFR at 10 uM by radioligand binding assay; assay type: protein-complex assay; procedure, shortened: as §2
[19] = target: C-X-C chemokine receptor type 2 (Homo sapiens) (UniProt P25025); test: Inhibition of human CXCR2 at 10 uM by radioligand binding assay; procedure, shortened: as §1
[20] = target: Histamine H2 receptor (Homo sapiens) (UniProt P25021); test: Inhibition of human histamine H2 receptor at 10 uM; procedure, shortened: as §2
Chain of Histamine H2 receptor (Homo sapiens) (P25021 whole entry): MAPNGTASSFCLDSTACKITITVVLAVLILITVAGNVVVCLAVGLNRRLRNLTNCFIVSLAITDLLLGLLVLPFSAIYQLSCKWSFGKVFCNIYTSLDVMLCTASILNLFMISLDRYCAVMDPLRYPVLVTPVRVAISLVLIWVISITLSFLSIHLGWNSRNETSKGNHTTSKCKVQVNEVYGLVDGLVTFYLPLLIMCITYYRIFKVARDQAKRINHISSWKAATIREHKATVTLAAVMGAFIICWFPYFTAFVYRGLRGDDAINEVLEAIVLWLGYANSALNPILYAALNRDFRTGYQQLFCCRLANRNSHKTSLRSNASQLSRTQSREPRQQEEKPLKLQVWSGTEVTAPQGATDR

[21] = target: Muscarinic acetylcholine receptor M3 (Homo sapiens) (UniProt P20309); test: Inhibition of human muscarinic M3 receptor at 10 uM; procedure, shortened: as §2
Chain of Muscarinic acetylcholine receptor M3 (Homo sapiens) (P20309 whole entry, looked up): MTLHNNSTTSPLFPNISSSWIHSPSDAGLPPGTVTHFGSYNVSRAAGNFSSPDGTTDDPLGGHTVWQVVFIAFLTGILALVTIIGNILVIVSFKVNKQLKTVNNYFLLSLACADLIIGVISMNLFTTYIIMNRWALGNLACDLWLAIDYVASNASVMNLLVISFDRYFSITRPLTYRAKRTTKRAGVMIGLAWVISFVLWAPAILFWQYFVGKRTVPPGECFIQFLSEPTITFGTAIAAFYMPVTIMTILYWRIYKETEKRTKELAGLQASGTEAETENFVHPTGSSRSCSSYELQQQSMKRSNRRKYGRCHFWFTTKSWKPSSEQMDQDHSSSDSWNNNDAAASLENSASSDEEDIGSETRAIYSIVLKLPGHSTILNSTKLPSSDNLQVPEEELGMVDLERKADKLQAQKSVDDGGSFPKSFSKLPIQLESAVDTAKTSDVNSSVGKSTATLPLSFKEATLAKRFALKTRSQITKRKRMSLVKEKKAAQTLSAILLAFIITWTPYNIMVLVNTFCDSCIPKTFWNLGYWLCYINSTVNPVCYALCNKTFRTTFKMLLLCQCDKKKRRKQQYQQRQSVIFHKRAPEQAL

[22] = target: Muscarinic acetylcholine receptor M4 (Homo sapiens) (UniProt P08173); test: Inhibition of human muscarinic M4 receptor at 10 uM; procedure, shortened: as §2
[23] = target: Muscarinic acetylcholine receptor M5 (Homo sapiens) (UniProt P08912); test: Inhibition of human muscarinic M5 receptor at 10 uM; procedure, shortened: as §2
[24] = target: Substance-P receptor (Homo sapiens) (UniProt P25103); test: Inhibition of human NK1 receptor at 10 uM by radioligand binding assay; procedure, shortened: as §1
Chain of Substance-P receptor (Homo sapiens) (P25103 whole entry): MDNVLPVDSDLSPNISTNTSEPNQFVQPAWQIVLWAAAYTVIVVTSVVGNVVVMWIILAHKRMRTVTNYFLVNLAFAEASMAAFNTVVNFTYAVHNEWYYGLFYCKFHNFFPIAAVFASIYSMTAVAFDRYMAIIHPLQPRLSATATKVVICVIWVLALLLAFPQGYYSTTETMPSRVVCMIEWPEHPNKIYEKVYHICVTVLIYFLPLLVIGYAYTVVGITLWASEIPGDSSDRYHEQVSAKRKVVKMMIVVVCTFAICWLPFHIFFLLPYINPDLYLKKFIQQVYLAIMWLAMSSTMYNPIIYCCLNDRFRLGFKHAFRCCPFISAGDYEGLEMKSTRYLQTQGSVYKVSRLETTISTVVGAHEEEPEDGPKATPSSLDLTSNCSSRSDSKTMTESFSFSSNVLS

[25] = target: 5-hydroxytryptamine receptor 1A (Homo sapiens) (UniProt P08908); test: Inhibition of human 5-HT1A receptor at 10 uM; procedure, shortened: as §1
Chain of 5-hydroxytryptamine receptor 1A (Homo sapiens) (P08908 whole entry): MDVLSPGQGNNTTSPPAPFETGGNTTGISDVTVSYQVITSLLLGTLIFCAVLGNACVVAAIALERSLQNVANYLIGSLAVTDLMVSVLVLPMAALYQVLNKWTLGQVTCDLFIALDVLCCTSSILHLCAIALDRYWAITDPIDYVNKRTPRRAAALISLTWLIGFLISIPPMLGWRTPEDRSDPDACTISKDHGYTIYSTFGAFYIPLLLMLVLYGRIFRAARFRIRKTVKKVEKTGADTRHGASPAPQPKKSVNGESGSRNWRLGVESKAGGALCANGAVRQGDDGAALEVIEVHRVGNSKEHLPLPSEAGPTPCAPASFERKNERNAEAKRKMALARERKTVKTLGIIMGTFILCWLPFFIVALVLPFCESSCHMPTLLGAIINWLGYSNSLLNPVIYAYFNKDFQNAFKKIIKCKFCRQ

[26] = target: 5-hydroxytryptamine receptor 5A (Homo sapiens) (UniProt P47898); test: Inhibition of human 5-HT5A receptor at 10 uM by radioligand binding assay; procedure, shortened: as §1
[27] = target: Vasopressin V1a receptor (Homo sapiens) (UniProt P37288); test: Inhibition of human vasopressin V1a receptor at 10 uM by radioligand binding assay; procedure, shortened: as §2
Chain of Vasopressin V1a receptor (Homo sapiens) (P37288 whole entry, looked up): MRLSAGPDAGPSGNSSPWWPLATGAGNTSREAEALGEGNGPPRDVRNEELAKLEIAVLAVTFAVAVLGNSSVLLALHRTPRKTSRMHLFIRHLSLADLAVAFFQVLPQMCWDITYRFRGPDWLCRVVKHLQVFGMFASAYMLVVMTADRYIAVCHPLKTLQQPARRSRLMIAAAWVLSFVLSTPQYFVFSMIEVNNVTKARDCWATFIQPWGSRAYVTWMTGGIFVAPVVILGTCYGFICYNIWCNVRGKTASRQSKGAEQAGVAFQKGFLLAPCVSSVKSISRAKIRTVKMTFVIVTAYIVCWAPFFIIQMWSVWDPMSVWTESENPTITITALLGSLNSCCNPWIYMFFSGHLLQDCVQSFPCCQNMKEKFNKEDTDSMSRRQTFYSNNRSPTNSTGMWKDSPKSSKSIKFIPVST

[28] = target: Sodium-dependent serotonin transporter (Homo sapiens) (UniProt P31645); test: Inhibition of human 5-HT transporter at 10 uM; procedure, shortened: as §1
[29] = target: Prostaglandin E2 receptor EP4 subtype (Homo sapiens) (UniProt P35408); test: Inhibition of human prostanoid EP4 receptor at 10 uM by radioligand binding assay; procedure, shortened: as §2
Chain of Prostaglandin E2 receptor EP4 subtype (Homo sapiens) (P35408 whole entry): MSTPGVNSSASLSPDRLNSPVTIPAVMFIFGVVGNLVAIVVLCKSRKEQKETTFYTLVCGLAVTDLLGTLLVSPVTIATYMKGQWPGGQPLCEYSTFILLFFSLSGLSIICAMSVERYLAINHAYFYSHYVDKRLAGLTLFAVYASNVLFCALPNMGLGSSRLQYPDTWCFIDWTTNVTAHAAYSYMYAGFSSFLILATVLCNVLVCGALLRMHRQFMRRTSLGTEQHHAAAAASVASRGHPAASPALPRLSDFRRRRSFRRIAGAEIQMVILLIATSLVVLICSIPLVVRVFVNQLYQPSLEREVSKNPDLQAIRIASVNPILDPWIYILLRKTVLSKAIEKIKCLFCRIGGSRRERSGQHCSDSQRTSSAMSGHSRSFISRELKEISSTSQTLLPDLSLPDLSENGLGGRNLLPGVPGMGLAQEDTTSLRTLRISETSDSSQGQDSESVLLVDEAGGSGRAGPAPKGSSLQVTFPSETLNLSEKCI

[30] = organism: Rattus norvegicus; test: Inhibition of rat P2Y purinoceptor at 10 uM by radioligand binding assay; procedure, shortened: as §2
[31] = target: adenosine A3 receptor (Homo sapiens) (UniProt P0DMS8); test: Inhibition of human adenosine A3 receptor at 10 uM by radioligand binding assay
Chain of adenosine A3 receptor (Homo sapiens) (P0DMS8 whole entry, looked up): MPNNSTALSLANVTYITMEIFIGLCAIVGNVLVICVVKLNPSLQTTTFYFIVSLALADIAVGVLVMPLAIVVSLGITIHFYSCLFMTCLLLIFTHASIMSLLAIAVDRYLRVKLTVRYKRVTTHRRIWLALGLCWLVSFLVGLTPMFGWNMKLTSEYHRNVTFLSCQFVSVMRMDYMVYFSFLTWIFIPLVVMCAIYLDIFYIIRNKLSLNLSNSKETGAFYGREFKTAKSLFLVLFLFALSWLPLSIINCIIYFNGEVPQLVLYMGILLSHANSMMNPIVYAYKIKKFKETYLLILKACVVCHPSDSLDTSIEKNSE

Chain of Translocator protein (Rattus norvegicus) (P16257 whole entry, looked up): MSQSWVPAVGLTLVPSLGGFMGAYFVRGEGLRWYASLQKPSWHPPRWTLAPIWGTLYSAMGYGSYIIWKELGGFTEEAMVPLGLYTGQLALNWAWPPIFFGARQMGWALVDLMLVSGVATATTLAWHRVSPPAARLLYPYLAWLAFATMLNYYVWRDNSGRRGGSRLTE

## Cc1cc(Cl)c(OCCO)cc1NC(=O)C1=CNC(=O)C[C@H]1c1ccc(F)cc1
[1]
  inhibition: < 30%
[2]
  half-life: 3 h
[3]
  inhibition: < 30%
[4]
  inhibition: < 30%
[5]
  inhibition: < 30%
[6]
  pIC50: 7.22
[7]
  Drug metabolism: BLD
[8]
  AUC/dose: 1550 ng·h/mL/mg/kg
[9]
  Cmax: 330 ng/mL
[10]
  Vd: 2.2 L/kg
[11]
  half-life: 4 h
[12]
  inhibition: < 30%
[13]
  inhibition: < 30%
[14]
  inhibition: < 30%
[15]
  inhibition: < 30%
[16]
  inhibition: < 30%
[17]
  inhibition: < 30%
[18]
  inhibition: < 30%
[19]
  inhibition: < 30%
[20]
  inhibition: < 30%
[21]
  inhibition: < 30%
[22]
  inhibition: < 30%
[23]
  inhibition: < 30%
[24]
  inhibition: < 30%
[25]
  inhibition: < 30%
[26]
  inhibition: < 30%
[27]
  inhibition: < 30%
[28]
  inhibition: < 30%
[29]
  inhibition: < 30%
[30]
  inhibition: < 30%
[31]
  inhibition: < 30%
